We go through eleven compounds from ChEMBL document CHEMBL1121726, “Pyrazolopyrimidine nucleosides. 12. Synthesis and biological activity of certain pyrazolo[3,4-d]pyrimidine nucleosides related to adenosine” (1981).

SMILES strings stand for the structures. Active and inactive are the calls of the source. No cut-off for these calls is given here. Bounds are passed on as bounds.

Assay [1] relates to L1210. The experiment in a line: Increase in life span of tumor L1210 leukemic mice 1-5 days after 400 mg/kg administered. In kind it is functional, Mus musculus. The method in brief:
(§1)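 Mice bearing L1210 or P388 leukemia were injected with drug at the listed dose per injection on the listed days after tumor-cell inoculation. ILS was the percentage increase in life span of treated mice over untreated tumor-bearing controls.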

Assay [2] relates to L1210. The experiment in a line: Toxicity against L1210 leukemic cells 1-5 days after administration of 400 mg/kg of the compound; nt= No higher dose tested. More on the design: dose 400 mg/kg. To be noted: Mus musculus. In kind it is functional, organism-based. Summed up: (§2)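 Mice bearing L1210 or P388 leukemia were injected at the stated dose per injection on the listed days after tumor-cell inoculation. Host toxicity scores whether higher doses on the same schedule caused drug-induced shortening of life span: y = yes, n = no, nt = no higher dose tested.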

In assay [3] the test system is L1210. The experiment in a line: Increase in life span of tumor L1210 leukemic mice 1-5 days after 200 mg/kg administered. It counts as functional, Mus musculus. The method in brief:
as §1

The subject of assay [4] is L1210. The experiment in a line: Toxicity against L1210 leukemic cells 1-5 days after administration of 200 mg/kg of the compound; No higher dose tested. It counts as functional, organism-based. The note with it: Mus musculus. More on the design: dose 200 mg/kg. The method in brief: as §2
Assay [5] deals with L1210. The experiment in a line: In vitro inhibition of growth of L1210 mouse leukemic cells. In kind it is functional. The note with it: read-out: ID50 (the source's name). The method in brief:
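L1210 cells grown in static suspension culture in Fischer's medium for leukemic cells of mice, exposed to a range of test-compound concentrations. Growth rate measured over 3 days.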

Assay [6] deals with L1210. Kind of assay: Number of mice surviving 1-5 days after 25 mg/kg administered; 1/12. In kind it is functional, Mus musculus.
In assay [7] the test system is L1210. The experiment in a line: Increase in life span of tumor L1210 leukemic mice 1-5 days after 25 mg/kg administered. In kind it is functional, Mus musculus. Summed up: as §1
The subject of assay [8] is L1210. Kind of assay: Toxicity against L1210 leukemic cells 1-5 days after administration of 25 mg/kg of the compound; Yes. In kind it is functional, organism-based. The arrangement: dose 25 mg/kg. The note with it: Mus musculus. The method in brief: as §2
Assay [9] relates to P388. The experiment in a line: Increase in life span of tumor P388 leukemic mice 1,5,9 days after 100 mg/kg administered.
Assay [10] relates to P388. Kind of assay: Toxicity against P388 leukemic cells 1,5,9 days after administration of 100 mg/kg of the compound; Yes. The note with it: Mus musculus.
Assay [11] has as its system L1210. Kind of assay: Increase in life span of tumor L1210 leukemic mice 1-5 day after 400 mg/kg administered. It counts as functional, Mus musculus. The method in brief: as §1
In assay [12] the test system is L1210. The experiment in a line: […] against L1210 leukemic cells 1-5 days after administration of 400 mg/kg of the compound; No higher dose tested. In kind it is functional, organism-based. The arrangement: dose 400 mg/kg. To be noted: Mus musculus.
Assay [13] deals with L1210. The experiment in a line: Increase in life span of tumor L1210 leukemic mice 1-9 days after 100 mg/kg administered. In kind it is functional, Mus musculus. Summed up:
as §1

Assay [14] concerns L1210. Kind of assay: Toxicity against L1210 leukemic cells 1-9 days after administration of 100 mg/kg of the compound; nt= No higher dose tested. To be noted: Mus musculus. The arrangement: dose 100 mg/kg. It counts as functional, organism-based. The method in brief: as §2
For assay [15], the system named is L1210. Kind of assay: Increase in life span of tumor L1210 leukemic mice 1-5 day after 200 mg/kg administered. It counts as functional, Mus musculus. Summed up:
as §1

The test system of assay [16] is L1210. The experiment in a line: Toxicity against L1210 leukemic cells 1-5 days after administration of 200 mg/kg of the compound; Yes. In kind it is functional, organism-based. The arrangement: dose 200 mg/kg. To be noted: Mus musculus. Summed up: as §2
Assay [17] has as its system L1210. The experiment in a line: Increase in life span of tumor L1210 leukemic mice 1-9 days after 400 mg/kg administered. In kind it is functional, Mus musculus. The method in brief: as §1
The test system of assay [18] is L1210. Kind of assay: Toxicity against L1210 leukemic cells 1-9 days after administration of 400 mg/kg of the compound; No higher dose tested. It counts as functional, organism-based. The arrangement: dose 400 mg/kg. To be noted: Mus musculus. The method in brief:
as §2

Assay [19] deals with L1210. Kind of assay: […] against L1210 leukemic cells 1-9 days after administration of 400 mg/kg of the compound; No higher dose tested. It counts as functional, organism-based. The arrangement: dose 400 mg/kg. The note with it: Mus musculus.
Assay [20] has as its system L1210. Kind of assay: Increase in life span of tumor L1210 leukemic mice 1-5 day after 50 mg/kg administered. In kind it is functional, Mus musculus. Summed up: as §1
Assay [21] deals with L1210. The experiment in a line: […] against L1210 leukemic cells 1-5 days after administration of 50 mg/kg of the compound; Yes. It counts as functional, organism-based. More on the design: dose 50 mg/kg. The note with it: Mus musculus.
Assay [22] has as its system L1210. Kind of assay: Number of mice surviving 1-5 days after 200 mg/kg administered; 2/6. It counts as functional, Mus musculus.
Assay [23] relates to L1210. Kind of assay: Toxicity against L1210 leukemic cells 1-5 days after administration of 200 mg/kg of the compound; nt= No higher dose tested. It counts as functional, organism-based. More on the design: dose 200 mg/kg. The note with it: Mus musculus. Summed up:
(§3)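 Host toxicity was scored in leukemia-bearing mice as drug-induced shortening of life span when higher doses were given on the same schedule: y = yes, n = no, nt = no higher dose tested.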

For assay [24], the system named is P388. The experiment in a line: Increase in life span of tumor P388 leukemic mice 1-9 days after 6 mg/kg administered. In kind it is functional, Mus musculus. Summed up:
as §1

For assay [25], the system named is P388. Kind of assay: Toxicity against P388 leukemic cells 1-9 days after administration of 6 mg/kg of the compound; y= Yes. The arrangement: dose 6 mg/kg. The note with it: Mus musculus. In kind it is functional, organism-based. Summed up: as §3

For `OC[C@H]1OC(n2ncc3c(S)ncnc32)[C@H](O)[C@@H]1O` (stereo not given in full), in the assay on L1210 [1], the ILS is listed as -6. For the same compound, in the assay on L1210 [2], the Toxicity entry was “No higher dose tested”.
In turn, `CN(C)c1ncnc2c1cnn2C1O[C@H](CO)[C@@H](O)[C@H]1O` (stereo not given in full) yielded an ILS in the assay on L1210 [3] of 0. Besides, in the assay with L1210 [4], the Toxicity entry is “No higher dose tested”.
Regarding `N/C(=N\O)c1nn(C2O[C@H](CO)[C@@H](O)[C@H]2O)c2ncnc(N)c12` (stereo not given in full), the IC50 in the assay with L1210 [5] was found to be 180 nM. The same compound gave a Cures with L1210 [6] of 1. Further, the ILS with L1210 [7] came to 78; with P388 [9] it was 33. Moreover, the Toxicity entry with L1210 [8] and in the assay with P388 [10] was “Active” each time.
As for `COc1ncnc2c1cnn2C1O[C@H](CO)[C@@H](O)[C@H]1O` (stereo not given in full), in the assay with L1210 [11], the ILS was determined as 12. The Toxicity entry with L1210 [12] was “No higher dose tested”.
Regarding `N#Cc1nn(C2O[C@H](CO)[C@@H](O)[C@H]2O)c2ncnc(N)c12` (stereo not given in full), the IC50 with L1210 [5] is 79 nM. Moreover, in the assay with L1210 [13], the ILS worked out at 27. In the assay on L1210 [14], the Toxicity result was “No higher dose tested”.
Turning to `CSc1ncnc2c1cnn2C1O[C@H](CO)[C@@H](O)[C@H]1O` (stereo not given in full), the IC50 in the assay on L1210 [5] is 9000 nM. For the same compound, the ILS in the assay on L1210 [15] turned out to be 19. The Toxicity entry with L1210 [16] is “Active”.
Take `OC[C@H]1OC(n2ncc3c(NCc4ccco4)ncnc32)[C@H](O)[C@@H]1O` (stereo not given in full): in the assay on L1210 [5], the IC50 is greater than 100000 nM. The compound also yielded an ILS in the assay with L1210 [17] of 6. For the same compound, the Toxicity result with L1210 [18] is “No higher dose tested”.
In the assay on L1210 [1], `OC[C@H]1OC(n2ncc3c(Nc4ccccc4)ncnc32)[C@H](O)[C@@H]1O` (stereo not given in full) gave an ILS of -4. The Toxicity result in the assay with L1210 [12] was “No higher dose tested”.
`OC[C@H]1OC(n2ncc3c(N/N=C/c4ccc(N(CCCl)CCCl)cc4)ncnc32)[C@H](O)[C@@H]1O` (stereo not given in full): the IC50 in the assay with L1210 [5] is roughly 10000 nM. This compound also returned an ILS in the assay on L1210 [17] of -7. Also, the Toxicity result in the assay with L1210 [19] was “No higher dose tested”.
For the compound `CN(C)/C=N/c1ncnc2c1cnn2C1O[C@H](CO)[C@@H](O)[C@H]1O` (stereo not given in full), the IC50 with L1210 [5] was 600 nM. Besides, the ILS in the assay on L1210 [20] came out at 12. Besides, in the assay on L1210 [21], the Toxicity result was “Active”.
Consider `NC(=O)c1nn(C2O[C@H](CO)[C@@H](O)[C@H]2O)c2ncnc(N)c12` (stereo not given in full), for which the IC50 in the assay on L1210 [5] worked out at 100 nM. Moreover, the ILS in the assay with L1210 [3] is given as 136; with P388 [24] it was 90. The same compound displayed a Cures with L1210 [22] of 2. For the same compound, the Toxicity entry with L1210 [23] and with P388 [25] was “No higher dose tested” in each case.
